Test results from ChEMBL document CHEMBL1155349, “Identification of small molecule inhibitors of proline-rich tyrosine kinase 2 (Pyk2) with osteogenic activity in osteoblast cells” (Bioorg Med Chem Lett, 2009).
Blank lines part the entries; values can stand above or below the compound they belong to.

Experiments:
Focal adhesion kinase 1 = Focal adhesion kinase 1 (Homo sapiens, UniProt Q05397); assay: Inhibition of human FAK by HTRF assay
[1] = target: T1, Protein-tyrosine kinase 2-beta (Mus musculus, UniProt Q9QVP9); assay: (§1) Inhibition of mouse Pyk2 in […] cells assessed as increase in alkaline phosphatase level; assay type: cell-based
In short: (§2)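 MC3T3 osteoblast cells were grown with increasing inhibitor concentrations for up to 3 weeks. Alkaline phosphatase, osteocalcin and calcium were measured as osteogenic markers after three weeks in culture, and ALP was also measured at additional time points. EC50 values came from the dose-response. Culture and dosing conditions followed an earlier report.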

[2] = target: Protein-tyrosine kinase 2-beta (Mus musculus) (UniProt Q9QVP9); assay: as §1; assay type: cell-based; in short: as §2
[3] = target: Protein-tyrosine kinase 2-beta (Mus musculus) (UniProt Q9QVP9); assay: Inhibition of mouse Pyk2 in […] cells assessed as increase in calcium level; assay type: cell-based; in short: as §2
[4] = target: T1, Protein-tyrosine kinase 2-beta; assay: (§3) Inhibition of mouse Pyk2 in […] cells assessed as increase in osteocalcin level; assay type: cell-based; in short: as §2
[5] = target: Protein-tyrosine kinase 2-beta (Mus musculus) (UniProt Q9QVP9); assay: as §3; assay type: cell-based; in short: as §2
[6] = target: T2, Protein-tyrosine kinase 2-beta (Homo sapiens, UniProt Q14289); assay: Inhibition of human Pyk2 by HTRF assay
[7] = target: Tyrosine-protein kinase JAK1 (Homo sapiens, UniProt P23458); assay: Inhibition of Jak1
[8] = target: T2, Protein-tyrosine kinase 2-beta; assay: Inhibition of human PyK2 Y402 autophosphorylation expressed in 293T cells by immunofluorescence assay; assay type: cell-based
[9] = target: T3, Tyrosine-protein kinase JAK3 (Homo sapiens, UniProt P52333); assay: Inhibition of Jak3
T3 sequence (P52333 whole entry): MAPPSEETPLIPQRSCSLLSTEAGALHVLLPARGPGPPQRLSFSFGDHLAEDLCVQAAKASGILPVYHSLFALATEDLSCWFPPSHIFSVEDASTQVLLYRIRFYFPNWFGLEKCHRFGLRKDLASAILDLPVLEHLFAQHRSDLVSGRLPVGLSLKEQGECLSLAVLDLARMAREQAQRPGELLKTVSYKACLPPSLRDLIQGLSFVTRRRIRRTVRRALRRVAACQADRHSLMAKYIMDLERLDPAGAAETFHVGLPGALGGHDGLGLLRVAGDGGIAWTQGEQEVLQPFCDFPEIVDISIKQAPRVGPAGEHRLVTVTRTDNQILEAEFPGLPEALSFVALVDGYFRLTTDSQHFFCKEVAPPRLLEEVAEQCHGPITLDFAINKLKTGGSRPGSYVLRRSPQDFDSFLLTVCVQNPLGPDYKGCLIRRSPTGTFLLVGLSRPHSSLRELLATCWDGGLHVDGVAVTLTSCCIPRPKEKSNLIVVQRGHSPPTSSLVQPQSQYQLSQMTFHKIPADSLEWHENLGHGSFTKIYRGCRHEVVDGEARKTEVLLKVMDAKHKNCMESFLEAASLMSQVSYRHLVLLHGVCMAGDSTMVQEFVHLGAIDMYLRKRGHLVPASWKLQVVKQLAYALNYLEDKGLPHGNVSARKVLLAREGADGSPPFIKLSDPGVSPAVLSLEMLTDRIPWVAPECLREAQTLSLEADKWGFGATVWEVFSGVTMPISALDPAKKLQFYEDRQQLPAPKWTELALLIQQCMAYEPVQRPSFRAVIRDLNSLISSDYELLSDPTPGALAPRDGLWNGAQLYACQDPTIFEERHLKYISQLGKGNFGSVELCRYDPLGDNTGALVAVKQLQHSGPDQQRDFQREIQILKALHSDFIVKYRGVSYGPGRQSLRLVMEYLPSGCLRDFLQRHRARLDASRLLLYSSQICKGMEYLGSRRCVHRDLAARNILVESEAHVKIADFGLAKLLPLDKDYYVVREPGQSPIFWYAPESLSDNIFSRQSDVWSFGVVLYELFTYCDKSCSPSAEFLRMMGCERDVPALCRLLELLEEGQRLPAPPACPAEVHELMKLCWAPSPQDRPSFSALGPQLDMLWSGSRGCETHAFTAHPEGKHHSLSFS

[10] = Inhibition of Aurora 2
[11] = target: Non-receptor tyrosine-protein kinase TYK2 (Homo sapiens, UniProt P29597); assay: Inhibition of TYK2
[12] = target: T4, Eukaryotic translation initiation factor 2-alpha kinase 3 (Homo sapiens, UniProt Q9NZJ5); assay: Inhibition of PEK
T4 sequence (Q9NZJ5 whole entry): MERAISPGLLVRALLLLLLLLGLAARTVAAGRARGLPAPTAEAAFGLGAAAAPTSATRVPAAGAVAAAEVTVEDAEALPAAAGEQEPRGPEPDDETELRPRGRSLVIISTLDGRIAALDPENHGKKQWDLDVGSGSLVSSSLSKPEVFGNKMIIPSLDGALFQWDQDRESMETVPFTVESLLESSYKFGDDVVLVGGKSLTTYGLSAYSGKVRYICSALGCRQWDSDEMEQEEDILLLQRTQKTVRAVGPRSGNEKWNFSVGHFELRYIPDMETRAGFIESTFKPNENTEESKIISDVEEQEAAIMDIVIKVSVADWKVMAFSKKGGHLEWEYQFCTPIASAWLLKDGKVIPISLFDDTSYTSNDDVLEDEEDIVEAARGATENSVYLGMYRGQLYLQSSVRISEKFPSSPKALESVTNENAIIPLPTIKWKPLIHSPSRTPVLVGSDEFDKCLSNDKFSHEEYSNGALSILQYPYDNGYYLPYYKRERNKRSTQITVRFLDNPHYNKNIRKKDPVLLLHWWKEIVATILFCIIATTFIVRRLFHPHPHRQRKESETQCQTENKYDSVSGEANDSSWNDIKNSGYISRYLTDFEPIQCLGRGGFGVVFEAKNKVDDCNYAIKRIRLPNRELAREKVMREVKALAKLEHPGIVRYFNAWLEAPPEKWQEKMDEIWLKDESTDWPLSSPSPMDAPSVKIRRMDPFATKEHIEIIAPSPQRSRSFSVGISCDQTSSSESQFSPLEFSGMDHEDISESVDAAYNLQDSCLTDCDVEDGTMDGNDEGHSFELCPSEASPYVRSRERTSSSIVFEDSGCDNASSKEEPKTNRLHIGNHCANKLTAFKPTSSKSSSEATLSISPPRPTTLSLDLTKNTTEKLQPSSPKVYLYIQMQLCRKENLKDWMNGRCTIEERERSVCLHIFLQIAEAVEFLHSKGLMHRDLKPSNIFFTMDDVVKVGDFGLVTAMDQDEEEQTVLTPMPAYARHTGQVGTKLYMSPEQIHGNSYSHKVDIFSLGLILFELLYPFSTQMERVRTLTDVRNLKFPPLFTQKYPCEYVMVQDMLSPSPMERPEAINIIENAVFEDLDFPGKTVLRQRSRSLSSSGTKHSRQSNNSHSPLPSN

[13] = target: Tyrosine-protein kinase JAK2 (Homo sapiens, UniProt O60674); assay: Inhibition of Jak2
[14] = target: Interferon-induced, double-stranded RNA-activated protein kinase (Homo sapiens, UniProt P19525); assay: Inhibition of PKR
Sequence of Interferon-induced, double-stranded RNA-activated protein kinase (P19525 whole entry): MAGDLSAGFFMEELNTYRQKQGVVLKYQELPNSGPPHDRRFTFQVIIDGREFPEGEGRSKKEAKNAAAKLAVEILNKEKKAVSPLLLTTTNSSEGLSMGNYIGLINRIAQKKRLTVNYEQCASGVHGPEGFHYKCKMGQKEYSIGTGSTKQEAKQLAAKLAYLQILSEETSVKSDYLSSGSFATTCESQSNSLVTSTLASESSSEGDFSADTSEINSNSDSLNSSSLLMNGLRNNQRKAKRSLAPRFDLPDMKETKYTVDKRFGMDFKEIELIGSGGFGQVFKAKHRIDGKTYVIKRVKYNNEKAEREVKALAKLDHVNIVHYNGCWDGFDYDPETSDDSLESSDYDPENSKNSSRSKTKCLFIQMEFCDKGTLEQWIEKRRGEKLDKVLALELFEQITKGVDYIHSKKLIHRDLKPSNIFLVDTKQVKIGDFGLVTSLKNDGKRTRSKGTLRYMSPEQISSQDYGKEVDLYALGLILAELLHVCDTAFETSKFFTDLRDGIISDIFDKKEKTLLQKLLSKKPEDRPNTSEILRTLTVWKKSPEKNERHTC

Sequence of Protein-tyrosine kinase 2-beta (Mus musculus) (Q9QVP9 whole entry, looked up): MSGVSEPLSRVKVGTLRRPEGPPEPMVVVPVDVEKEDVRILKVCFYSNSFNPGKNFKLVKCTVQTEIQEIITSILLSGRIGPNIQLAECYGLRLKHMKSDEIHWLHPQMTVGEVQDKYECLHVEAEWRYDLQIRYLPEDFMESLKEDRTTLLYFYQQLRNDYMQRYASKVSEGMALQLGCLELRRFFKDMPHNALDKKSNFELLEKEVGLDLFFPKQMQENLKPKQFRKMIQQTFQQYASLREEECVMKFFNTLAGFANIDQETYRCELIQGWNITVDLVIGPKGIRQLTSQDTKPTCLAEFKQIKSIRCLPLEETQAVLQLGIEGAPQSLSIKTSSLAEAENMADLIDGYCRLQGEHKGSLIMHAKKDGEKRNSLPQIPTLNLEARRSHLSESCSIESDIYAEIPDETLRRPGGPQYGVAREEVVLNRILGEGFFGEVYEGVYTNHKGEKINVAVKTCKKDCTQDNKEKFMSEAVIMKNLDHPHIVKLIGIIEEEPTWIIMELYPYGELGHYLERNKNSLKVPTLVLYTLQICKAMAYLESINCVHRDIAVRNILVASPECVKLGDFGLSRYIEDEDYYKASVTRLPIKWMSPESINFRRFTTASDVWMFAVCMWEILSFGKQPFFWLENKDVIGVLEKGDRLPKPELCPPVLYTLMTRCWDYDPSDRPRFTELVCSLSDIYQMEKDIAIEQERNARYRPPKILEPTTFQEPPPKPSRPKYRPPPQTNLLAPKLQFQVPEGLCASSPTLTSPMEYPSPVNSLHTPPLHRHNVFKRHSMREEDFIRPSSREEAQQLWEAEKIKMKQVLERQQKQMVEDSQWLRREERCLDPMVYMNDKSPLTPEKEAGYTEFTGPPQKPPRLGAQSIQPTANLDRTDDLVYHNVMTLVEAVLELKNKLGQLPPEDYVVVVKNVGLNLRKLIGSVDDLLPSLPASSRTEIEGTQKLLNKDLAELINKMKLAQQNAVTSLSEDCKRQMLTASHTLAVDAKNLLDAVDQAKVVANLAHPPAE
T1 sequence (Q9QVP9 whole entry): as the sequence (Q9QVP9 whole entry, looked up) above
Sequence of Focal adhesion kinase 1 (Q05397 whole entry): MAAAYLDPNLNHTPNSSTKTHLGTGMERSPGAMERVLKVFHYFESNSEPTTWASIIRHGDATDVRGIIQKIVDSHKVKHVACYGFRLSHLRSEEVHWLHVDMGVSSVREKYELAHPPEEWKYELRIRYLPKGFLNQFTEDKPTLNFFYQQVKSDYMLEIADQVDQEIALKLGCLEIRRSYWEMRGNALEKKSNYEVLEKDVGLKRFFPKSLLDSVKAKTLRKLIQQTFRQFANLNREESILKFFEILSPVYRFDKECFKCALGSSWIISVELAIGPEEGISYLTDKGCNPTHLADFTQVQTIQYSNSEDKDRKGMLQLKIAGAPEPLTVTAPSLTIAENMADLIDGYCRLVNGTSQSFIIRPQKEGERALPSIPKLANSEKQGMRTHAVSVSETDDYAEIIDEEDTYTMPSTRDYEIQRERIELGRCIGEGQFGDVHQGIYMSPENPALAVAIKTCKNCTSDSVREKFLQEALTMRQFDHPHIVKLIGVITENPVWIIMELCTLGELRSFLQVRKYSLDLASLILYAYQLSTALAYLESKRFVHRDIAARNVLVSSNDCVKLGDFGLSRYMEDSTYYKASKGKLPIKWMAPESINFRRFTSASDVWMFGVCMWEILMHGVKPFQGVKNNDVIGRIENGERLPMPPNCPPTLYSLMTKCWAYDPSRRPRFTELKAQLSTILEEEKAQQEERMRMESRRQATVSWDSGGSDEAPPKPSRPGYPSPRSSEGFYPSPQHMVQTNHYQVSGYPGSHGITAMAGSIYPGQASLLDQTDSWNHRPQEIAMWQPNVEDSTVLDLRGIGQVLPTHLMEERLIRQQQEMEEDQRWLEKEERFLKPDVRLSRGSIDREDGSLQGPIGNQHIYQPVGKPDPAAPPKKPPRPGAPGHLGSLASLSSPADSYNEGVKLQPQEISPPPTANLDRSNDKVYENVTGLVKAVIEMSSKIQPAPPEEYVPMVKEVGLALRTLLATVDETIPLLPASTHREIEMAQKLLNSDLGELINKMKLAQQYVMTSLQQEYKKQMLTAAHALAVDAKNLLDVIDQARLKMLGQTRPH
T2 sequence (Q14289 whole entry): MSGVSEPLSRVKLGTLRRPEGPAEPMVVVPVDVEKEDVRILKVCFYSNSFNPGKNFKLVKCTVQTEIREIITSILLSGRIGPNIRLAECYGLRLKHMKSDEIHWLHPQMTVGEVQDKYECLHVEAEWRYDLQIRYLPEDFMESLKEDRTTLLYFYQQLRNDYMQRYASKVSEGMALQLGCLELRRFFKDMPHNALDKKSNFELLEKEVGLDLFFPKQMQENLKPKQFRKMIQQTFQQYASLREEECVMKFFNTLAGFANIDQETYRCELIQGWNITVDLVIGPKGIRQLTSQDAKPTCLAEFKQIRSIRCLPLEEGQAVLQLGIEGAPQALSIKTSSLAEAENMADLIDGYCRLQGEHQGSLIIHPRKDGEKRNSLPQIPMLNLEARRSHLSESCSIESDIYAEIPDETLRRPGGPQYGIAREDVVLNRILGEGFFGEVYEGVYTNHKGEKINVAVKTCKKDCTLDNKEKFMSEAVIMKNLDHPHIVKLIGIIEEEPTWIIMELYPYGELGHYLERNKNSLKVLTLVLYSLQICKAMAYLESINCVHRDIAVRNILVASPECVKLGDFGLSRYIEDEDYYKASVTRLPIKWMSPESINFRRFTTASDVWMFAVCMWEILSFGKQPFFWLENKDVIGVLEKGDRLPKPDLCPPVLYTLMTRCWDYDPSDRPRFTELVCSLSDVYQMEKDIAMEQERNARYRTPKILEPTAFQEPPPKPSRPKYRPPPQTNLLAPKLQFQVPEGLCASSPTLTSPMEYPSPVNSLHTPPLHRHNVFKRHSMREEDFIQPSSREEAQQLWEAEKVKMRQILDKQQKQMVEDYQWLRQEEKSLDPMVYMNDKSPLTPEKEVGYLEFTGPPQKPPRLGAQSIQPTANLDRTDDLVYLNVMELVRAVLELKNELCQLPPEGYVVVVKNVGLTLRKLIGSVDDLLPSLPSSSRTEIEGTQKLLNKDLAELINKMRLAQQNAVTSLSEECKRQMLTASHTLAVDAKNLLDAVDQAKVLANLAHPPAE
Sequence of Tyrosine-protein kinase JAK1 (P23458 whole entry): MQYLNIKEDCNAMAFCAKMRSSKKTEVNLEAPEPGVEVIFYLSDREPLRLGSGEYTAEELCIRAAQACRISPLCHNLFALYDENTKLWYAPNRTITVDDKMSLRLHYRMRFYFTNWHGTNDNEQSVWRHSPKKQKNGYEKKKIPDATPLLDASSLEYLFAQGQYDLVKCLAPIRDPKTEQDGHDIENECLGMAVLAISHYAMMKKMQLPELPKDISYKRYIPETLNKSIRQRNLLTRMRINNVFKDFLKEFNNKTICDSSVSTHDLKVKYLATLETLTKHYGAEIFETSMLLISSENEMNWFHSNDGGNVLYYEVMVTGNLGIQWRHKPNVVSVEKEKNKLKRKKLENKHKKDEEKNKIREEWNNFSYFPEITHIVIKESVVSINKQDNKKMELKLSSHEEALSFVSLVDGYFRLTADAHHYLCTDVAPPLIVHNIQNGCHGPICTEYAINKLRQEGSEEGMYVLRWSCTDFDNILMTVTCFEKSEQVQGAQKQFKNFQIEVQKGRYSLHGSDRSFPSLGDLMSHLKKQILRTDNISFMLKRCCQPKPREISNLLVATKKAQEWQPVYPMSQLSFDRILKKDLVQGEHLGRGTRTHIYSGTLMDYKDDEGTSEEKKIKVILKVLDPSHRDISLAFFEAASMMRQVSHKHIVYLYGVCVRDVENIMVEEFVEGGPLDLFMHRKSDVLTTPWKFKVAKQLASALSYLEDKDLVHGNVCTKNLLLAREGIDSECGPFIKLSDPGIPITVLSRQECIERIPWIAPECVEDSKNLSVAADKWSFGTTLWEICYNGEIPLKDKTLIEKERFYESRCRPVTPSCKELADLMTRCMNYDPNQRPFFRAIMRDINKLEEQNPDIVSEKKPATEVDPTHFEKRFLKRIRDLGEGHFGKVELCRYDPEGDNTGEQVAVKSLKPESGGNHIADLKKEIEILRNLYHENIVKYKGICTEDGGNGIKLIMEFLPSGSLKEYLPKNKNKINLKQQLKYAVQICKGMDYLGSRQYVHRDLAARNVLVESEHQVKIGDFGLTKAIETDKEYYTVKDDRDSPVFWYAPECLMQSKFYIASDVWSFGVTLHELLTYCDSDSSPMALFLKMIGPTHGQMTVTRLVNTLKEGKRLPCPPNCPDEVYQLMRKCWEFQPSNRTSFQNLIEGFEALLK

Compound: CNc1ccn(Cc2ccccc2)c(=O)c1C(=O)Nc1ccc(Oc2ccnc3cc(OC)c(OC)cc23)cn1
IC50 (Focal adhesion kinase 1): > 125000 nM

Compound: COc1ccc2c(Oc3ccc(NC(=O)c4cc(-c5cnccn5)cn(-c5ccccc5)c4=O)nc3)ccnc2c1
IC50 (Focal adhesion kinase 1): > 125000 nM

Compound: COc1ccc2c(Oc3ccc(NC(=O)c4cc(-c5cccnc5)cn(-c5ccccc5)c4=O)nc3)ccnc2c1
IC50 (Focal adhesion kinase 1): > 125000 nM

Compound: COCCNc1ccn(-c2ccccc2)c(=O)c1C(=O)Nc1ccc(Oc2ccnc3cc(OC)ccc23)cn1
IC50 (Focal adhesion kinase 1): > 125000 nM

Next, values leading:

IC50 (Focal adhesion kinase 1): > 125000 nM
Compound: COc1cc2nccc(Oc3ccc(NC(=O)c4c(N(C)C)ccn(-c5ccccc5)c4=O)nc3)c2cc1OC

IC50 (Focal adhesion kinase 1): > 125000 nM
Compound: COc1cc2nccc(Oc3ccc(NC(=O)c4c(N5CCN(C)CC5)ccn(-c5ccccc5)c4=O)nc3)c2cc1OC

IC50 (Focal adhesion kinase 1): > 125000 nM
EC50 [1]: 10 nM
Activity [2]: Dose-dependent effect
Activity [3]: Dose-dependent effect
EC50 [4]: 10 nM
Activity [5]: Dose-dependent effect
Compound: COc1cc2nccc(Oc3ccc(NC(=O)c4cc(-c5cccs5)cn(-c5ccccc5)c4=O)nc3)c2cc1OC

IC50 (Focal adhesion kinase 1): > 125000 nM
Compound: COc1cc2nccc(Oc3ccc(NC(=O)c4cc(-c5cccnc5)cn(-c5ccccc5)c4=O)nc3)c2cc1OC

IC50 [6]: 35 nM
IC50 (Focal adhesion kinase 1): 17000 nM
EC50 [1]: 10 nM
Activity [2]: Dose-dependent effect
IC50 [7]: > 1000 nM
Activity [3]: Dose-dependent effect
EC50 [4]: 10 nM
Activity [5]: Dose-dependent effect
IC50 [8]: 110 nM
IC50 [9]: > 1000 nM
IC50 [10]: > 1000 nM
IC50 [11]: > 1000 nM
IC50 [12]: > 1000 nM
IC50 [13]: > 1000 nM
IC50 [14]: > 1000 nM
Compound: CNc1ccn(-c2ccccc2)c(=O)c1C(=O)Nc1ccc(Oc2ccnc3cc(OC)c(OC)cc23)cn1
